From ChEMBL document CHEMBL1147809, “Tumor-cell-targeted methionine-enkephalin analogues containing unnatural amino acids: design, synthesis, and in vitro antitumor activity” (2006)
*1 amine or outer side, *2 acyl side, *3 side chain or, on linkers, in order; H or OH if unused. Where a SMILES comes first, the peptide text is derived from it. [ ]: non-standard residue; d: D form. X1 = O=C(C(N[*:1])C1C2CC3CC(C2)CC1C3)[*:2]; X2 = O=C(C1(N[*:1])C2CC3CC(C2)CC1C3)[*:2]

Legend:
Format in all cases: functional
HeLa [1] = assay: Antiproliferative activity against human HeLa cell line at 1 uM relative to control
In short: (§1)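 Cells from ATCC grown as monolayers in DMEM with 10% FBS, 2 mM glutamine, penicillin/streptomycin, 37 °C, 5% CO2. Seeded at 2 × 10^4 cells/mL, and after 24 h the medium was replaced with fresh medium containing compound (water/10% DMSO stock, PBS working dilutions 10^-3 to 10^-6 M). Exposure was 72 h, then MTT read-out. Growth % = (A_peptide − A_blank)/(A_control − A_blank) × 100, with inhibition taken relative to untreated cells. Values are means of three experiments run in triplicate.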

HEp-2 [2] = assay: Antiproliferative activity against human HEp2 cell line at 1 uM relative to control; in short: as §1
HBL [3] = assay: Antiproliferative activity against human HBL cell line at 10 uM relative to control; in short: as §1
HT-29 [4] = assay: Antiproliferative activity against human HT29 cell line at 10 uM relative to control; in short: as §1
Caco-2 [5] = assay: Antiproliferative activity against human Caco-2 cell line at 1 uM relative to control; in short: as §1
SW-620 [6] = assay: Antiproliferative activity against human SW620 cell line at 1000 uM relative to control; in short: as §1
HT-29 [7] = assay: Antiproliferative activity against human HT29 cell line at 1000 uM relative to control; in short: as §1
HeLa [8] = assay: Antiproliferative activity against human HeLa cell line at 100 uM relative to control; in short: as §1
HEp-2 [9] = assay: Antiproliferative activity against human HEp2 cell line at 10 uM relative to control; in short: as §1
SW-620 [10] = assay: Antiproliferative activity against human SW620 cell line at 100 uM relative to control; in short: as §1
Caco-2 [11] = assay: Antiproliferative activity against human Caco-2 cell line at 100 uM relative to control; in short: as §1
HT-29 [12] = assay: Antiproliferative activity against human HT29 cell line at 1 uM relative to control; in short: as §1
HEp-2 [13] = assay: Antiproliferative activity against human HEp2 cell line at 100 uM relative to control; in short: as §1
Caco-2 [14] = assay: Antiproliferative activity against human Caco-2 cell line at 1000 uM relative to control; in short: as §1
Caco-2 [15] = assay: Antiproliferative activity against human Caco-2 cell line at 10 uM relative to control; in short: as §1
SW-620 [16] = assay: Antiproliferative activity against human SW620 cell line at 10 uM relative to control; in short: as §1
HeLa [17] = assay: Antiproliferative activity against human HeLa cell line at 1000 uM relative to control; in short: as §1
HEp-2 [18] = assay: Antiproliferative activity against human HEp2 cell line at 1000 uM relative to control; in short: as §1
HeLa [19] = assay: Antiproliferative activity against human HeLa cell line at 10 uM relative to control; in short: as §1
MCF7 [20] = assay: Antiproliferative activity against human MCF7 cell line at 1000 uM relative to control; in short: as §1
MCF7 [21] = assay: Antiproliferative activity against human MCF7 cell line at 100 uM relative to control; in short: as §1
SW-620 [22] = assay: Antiproliferative activity against human SW620 cell line at 1 uM relative to control; in short: as §1
HT-29 [23] = assay: Antiproliferative activity against human HT29 cell line at 100 uM relative to control; in short: as §1
MCF7 [24] = assay: Antiproliferative activity against human MCF7 cell line at 10 uM relative to control
In short: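 MTT assay on monolayer cells grown in DMEM with 10% FBS, 2 mM glutamine, penicillin and streptomycin, at 37 °C in 5% CO2. Cells were plated at 2 × 10^4 cells/mL on day 0. After 24 h the medium was replaced with fresh medium containing compound (working dilutions in PBS from 10% DMSO/water stock), then incubated 72 h. Percent growth inhibition was calculated against untreated cells after blank subtraction. Values are means of three experiments run in triplicate.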

HBL [25] = assay: Antiproliferative activity against human HBL cell line at 1000 uM relative to control; in short: as §1
HBL [26] = assay: Antiproliferative activity against human HBL cell line at 1 uM relative to control; in short: as §1
HBL [27] = assay: Antiproliferative activity against human HBL cell line at 100 uM relative to control; in short: as §1

## N[C@@H](Cc1ccc(O)cc1)C(=O)N[C@H](C(=O)O)C1C2CC3CC(C2)CC1C3 (stereo partly specified)
HeLa [1]
  inhibition at 1 µM: 7.5%
HEp-2 [2]
  inhibition at 1 µM: 6.2%
HBL [3]
  inhibition at 10 µM: 3.9%
HT-29 [4]
  inhibition at 10 µM: 8.9%
Caco-2 [5]
  inhibition at 1 µM: 3.7%
SW-620 [6]
  inhibition at 1000 µM: 17.9%
HT-29 [7]
  inhibition at 1000 µM: 20.8%
HeLa [8]
  inhibition at 100 µM: 3.1%
HEp-2 [9]
  inhibition at 10 µM: 6.4%
SW-620 [10]
  inhibition at 100 µM: 11.8%
Caco-2 [11]
  inhibition at 100 µM: 8.4%
HT-29 [12]
  inhibition at 1 µM: 4.9%
HEp-2 [13]
  inhibition at 100 µM: 8.2%
Caco-2 [14]
  inhibition at 1000 µM: 14.5%
Caco-2 [15]
  inhibition at 10 µM: 16.5%
SW-620 [16]
  inhibition at 10 µM: 21.9%
HeLa [17]
  inhibition at 1000 µM: 14.8%
HEp-2 [18]
  inhibition at 1000 µM: 21.2%
HeLa [19]
  inhibition at 10 µM: 6.1%
MCF7 [20]
  inhibition at 1000 µM: 17.8%
MCF7 [21]
  inhibition at 100 µM: 1.2%
SW-620 [22]
  inhibition at 1 µM: 10.5%
HT-29 [23]
  inhibition at 100 µM: 3.4%
MCF7 [24]
  inhibition at 10 µM: 1.1%
HBL [25]
  inhibition at 1000 µM: 7.3%

## CSCC[C@H](NC(=O)[C@H](Cc1ccccc1)NC(=O)CNC(=O)C(NC(=O)[C@@H](N)Cc1ccc(O)cc1)C1C2CC3CC(C2)CC1C3)C(=O)O (stereo partly specified) (H-Y[X1]GFM-OH)
HeLa [1]
  inhibition at 1 µM: 8.5%
HEp-2 [2]
  inhibition at 1 µM: 13.7%
HBL [3]
  inhibition at 10 µM: 4.5%
HT-29 [4]
  inhibition at 10 µM: 6.6%
Caco-2 [5]
  inhibition at 1 µM: 17.7%
SW-620 [6]
  inhibition at 1000 µM: 38.4%
HT-29 [7]
  inhibition at 1000 µM: 14.5%
HeLa [8]
  inhibition at 100 µM: 15.4%
HEp-2 [9]
  inhibition at 10 µM: 25.8%
SW-620 [10]
  inhibition at 100 µM: 14.6%
Caco-2 [11]
  inhibition at 100 µM: 12.1%
HT-29 [12]
  inhibition at 1 µM: 16.2%
HEp-2 [13]
  inhibition at 100 µM: 34.7%
Caco-2 [14]
  inhibition at 1000 µM: 8.1%
Caco-2 [15]
  inhibition at 10 µM: 10.9%
SW-620 [16]
  inhibition at 10 µM: 13.1%
HeLa [17]
  inhibition at 1000 µM: 24.1%
HEp-2 [18]
  inhibition at 1000 µM: 44.5%
HeLa [19]
  inhibition at 10 µM: 9.5%
MCF7 [20]
  inhibition at 1000 µM: 29.9%
HBL [26]
  inhibition at 1 µM: 2.4%
MCF7 [21]
  inhibition at 100 µM: 9.6%
SW-620 [22]
  inhibition at 1 µM: 26.4%
HT-29 [23]
  inhibition at 100 µM: 5.1%
HBL [27]
  inhibition at 100 µM: 11.4%
HBL [25]
  inhibition at 1000 µM: 23.2%

## N[C@@H](Cc1ccc(O)cc1)C(=O)N[C@H](C(=O)NCC(=O)O)C1C2CC3CC(C2)CC1C3 (stereo partly specified)
HeLa [1]
  inhibition at 1 µM: 9.8%
HEp-2 [2]
  inhibition at 1 µM: 2.7%
HBL [3]
  inhibition at 10 µM: 2.9%
HT-29 [4]
  inhibition at 10 µM: 7.4%
Caco-2 [5]
  inhibition at 1 µM: 2.2%
SW-620 [6]
  inhibition at 1000 µM: 23.4%
HT-29 [7]
  inhibition at 1000 µM: 15.7%
HeLa [8]
  inhibition at 100 µM: 9.9%
HEp-2 [9]
  inhibition at 10 µM: 2%
SW-620 [10]
  inhibition at 100 µM: 14.4%
Caco-2 [11]
  inhibition at 100 µM: 6.4%
HT-29 [12]
  inhibition at 1 µM: 5.4%
HEp-2 [13]
  inhibition at 100 µM: 18.8%
Caco-2 [14]
  inhibition at 1000 µM: 6.2%
Caco-2 [15]
  inhibition at 10 µM: 4.2%
SW-620 [16]
  inhibition at 10 µM: 20.4%
HeLa [17]
  inhibition at 1000 µM: 28.2%
HEp-2 [18]
  inhibition at 1000 µM: 26.7%
HeLa [19]
  inhibition at 10 µM: 7.3%
MCF7 [20]
  inhibition at 1000 µM: 21.2%
HBL [26]
  inhibition at 1 µM: 1.6%
SW-620 [22]
  inhibition at 1 µM: 13.6%
HT-29 [23]
  inhibition at 100 µM: 9.5%
HBL [27]
  inhibition at 100 µM: 5.9%
HBL [25]
  inhibition at 1000 µM: 17.9%

## CSCC[C@H](NC(=O)[C@H](Cc1ccccc1)NC(=O)CNC(=O)C1(NC(=O)[C@@H](N)Cc2ccc(O)cc2)C2CC3CC(C2)CC1C3)C(=O)O (stereo partly specified) (H-Y[X2]GFM-OH)
HeLa [1]
  inhibition at 1 µM: 4.9%
HEp-2 [2]
  inhibition at 1 µM: 1%
HBL [3]
  inhibition at 10 µM: 1.4%
HT-29 [4]
  inhibition at 10 µM: 11%
Caco-2 [5]
  inhibition at 1 µM: 3%
SW-620 [6]
  inhibition at 1000 µM: 29%
HT-29 [7]
  inhibition at 1000 µM: 23.7%
HeLa [8]
  inhibition at 100 µM: 13.3%
HEp-2 [9]
  inhibition at 10 µM: 10.1%
SW-620 [10]
  inhibition at 100 µM: 24.7%
Caco-2 [11]
  inhibition at 100 µM: 18.5%
HT-29 [12]
  inhibition at 1 µM: 3.3%
HEp-2 [13]
  inhibition at 100 µM: 16.8%
Caco-2 [14]
  inhibition at 1000 µM: 10.6%
Caco-2 [15]
  inhibition at 10 µM: 8.4%
SW-620 [16]
  inhibition at 10 µM: 15.5%
HeLa [17]
  inhibition at 1000 µM: 28%
HEp-2 [18]
  inhibition at 1000 µM: 36.1%
HeLa [19]
  inhibition at 10 µM: 10.2%
MCF7 [20]
  inhibition at 1000 µM: 22.8%
HBL [26]
  inhibition at 1 µM: 0.8%
SW-620 [22]
  inhibition at 1 µM: 12.2%
HT-29 [23]
  inhibition at 100 µM: 7.9%
HBL [27]
  inhibition at 100 µM: 2.4%
HBL [25]
  inhibition at 1000 µM: 18.3%
